Test results published in ChEMBL document CHEMBL1141647, “Novel ofloxacin derivatives: synthesis, antimycobacterial and toxicological evaluation” (Bioorg Med Chem Lett, 2008).
≈ marks a conversion by molar mass, not a printed value.

Tests used:
[1] = tested on: Mycobacterium tuberculosis; test: Antimycobacterial activity against multidrug resistant Mycobacterium tuberculosis by agar dilution method; format: functional
Procedure, shortened: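 MIC99 was taken as the lowest concentration giving complete inhibition of bacterial growth.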

[2] = Selectivity index, Ratio of IC50 for human Vero cells to MIC99 for multidrug resistant Mycobacterium tuberculosis; format: functional

Row | Compound | MIC99 [1] [µM] | Selectivity index [2]
1 | CC1COc2c(N3CCN(C(c4ccccc4)c4ccc(Cl)cc4)CC3)c(F)c([N+](=O)[O-])c3c(=O)c(C(=O)O)cn1c23 (stereo not given) | 2.63 (≈ 1.56 µg/mL) | –
2 | CC1COc2c(N3CCN(C(=O)c4ccco4)CC3)c(F)c([N+](=O)[O-])c3c(=O)c(C(=O)O)cn1c23 (stereo not given) | 1.6 (≈ 0.778 µg/mL) | –
3 | COc1cc2c(cc1OC)CN(c1c(F)c([N+](=O)[O-])c3c(=O)c(C(=O)O)cn4c3c1OCC4C)CC2 (stereo not given) | 3.12 (≈ 1.56 µg/mL) | –
4 | CC1COc2c(N3CCn4cc(C(=O)O)nc4C3)c(F)c(N)c3c(=O)c(C(=O)O)cn1c23 (stereo not given) | 1.76 (≈ 0.78 µg/mL) | –
5 | CC1COc2c(N3CCC4(CC3)OCCO4)c(F)c([N+](=O)[O-])c3c(=O)c(C(=O)O)cn1c23 (stereo not given) | 0.09 (≈ 0.0404 µg/mL) | –
6 | CC1COc2c(N3CCC4(CC3)OCCO4)c(F)cc3c(=O)c(C(=O)O)cn1c23 (stereo not given) | 0.09 (≈ 0.0364 µg/mL) | –
7 | CC1COc2c(N3CCN(C(=O)C4COc5ccccc5O4)CC3)c(F)c([N+](=O)[O-])c3c(=O)c(C(=O)O)cn1c23 (stereo not given) | 1.41 (≈ 0.782 µg/mL) | –
8 | CC1COc2c(N3CCn4cc(C(=O)O)nc4C3)c(F)cc3c(=O)c(C(=O)O)cn1c23 (stereo not given) | 0.44 (≈ 0.188 µg/mL) | –
9 | CC1COc2c(N3CCC(n4c(=O)[nH]c5cc(Cl)ccc54)CC3)c(F)cc3c(=O)c(C(=O)O)cn1c23 (stereo not given) | 0.76 (≈ 0.39 µg/mL) | –
10 | CC1COc2c(N3CCC(O)(c4ccc(Cl)cc4)CC3)c(F)c([N+](=O)[O-])c3c(=O)c(C(=O)O)cn1c23 (stereo not given) | 3.01 (≈ 1.56 µg/mL) | –
11 | CC1CN(c2c(F)c([N+](=O)[O-])c3c(=O)c(C(=O)O)cn4c3c2OCC4C)CC(C)O1 (stereo not given) | 3.7 (≈ 1.56 µg/mL) | –
12 | CC1CN(c2c(F)cc3c(=O)c(C(=O)O)cn4c3c2OCC4C)CC(C)O1 (stereo not given) | 8.3 (≈ 3.12 µg/mL) | –
13 | CC1COc2c(N3CCN(Cc4ccc5c(c4)OCO5)CC3)c(F)c([N+](=O)[O-])c3c(=O)c(C(=O)O)cn1c23 (stereo not given) | 5.95 (≈ 3.13 µg/mL) | –
14 | CC1COc2c(N3CCc4ccccc4C3C(=O)NC(C)(C)C)c(F)c([N+](=O)[O-])c3c(=O)c(C(=O)O)cn1c23 (stereo not given) | 1.45 (≈ 0.781 µg/mL) | –
15 | CC1COc2c(N3CCC4(CC3)OCCO4)c(F)c(N)c3c(=O)c(C(=O)O)cn1c23 (stereo not given) | 3.72 (≈ 1.56 µg/mL) | –
16 | CC1COc2c(N3CCSCC3)c(F)c([N+](=O)[O-])c3c(=O)c(C(=O)O)cn1c23 (stereo not given) | 1.91 (≈ 0.782 µg/mL) | –
17 | CC1COc2c(N3CCc4ccccc4C3C(=O)NC(C)(C)C)c(F)cc3c(=O)c(C(=O)O)cn1c23 (stereo not given) | 3.16 (≈ 1.56 µg/mL) | –
18 | CC1COc2c(N3CCSCC3)c(F)cc3c(=O)c(C(=O)O)cn1c23 (stereo not given) | 8.59 (≈ 3.13 µg/mL) | –
19 | CC1COc2c(N3CCN(C)C(c4ccccc4)C3)c(F)c([N+](=O)[O-])c3c(=O)c(C(=O)O)cn1c23 (stereo not given) | 3.23 (≈ 1.56 µg/mL) | –
20 | CC1COc2c(N3CCn4cc(C(=O)O)nc4C3)c(F)c([N+](=O)[O-])c3c(=O)c(C(=O)O)cn1c23 (stereo not given) | 0.09 (≈ 0.0426 µg/mL) | >1467
21 | CC1COc2c(N3CCC(n4c(=O)[nH]c5cc(Cl)ccc54)CC3)c(F)c([N+](=O)[O-])c3c(=O)c(C(=O)O)cn1c23 (stereo not given) | 0.34 (≈ 0.19 µg/mL) | –
22 | COc1cc2c(cc1OC)CN(c1c(F)cc3c(=O)c(C(=O)O)cn4c3c1OCC4C)CC2 (stereo not given) | 3.43 (≈ 1.56 µg/mL) | –
23 | NNC(=O)c1ccncc1 [ISONIAZID] | 45.6 (≈ 6.25 µg/mL) | –
24 | CC1COc2c(N3CCN(C)CC3)c(F)cc3c(=O)c(C(=O)O)cn1c23 (stereo not given) [OFLOXACIN] | 34.6 (≈ 12.5 µg/mL) | –
